Data published in ChEMBL document CHEMBL1126178, “Structure-activity study of hCGRP8-37, a calcitonin gene-related peptide receptor antagonist” (J Med Chem, 1992).

Experiments:
[1] = organism: Rattus norvegicus; assay: Dose inhibiting the twitch response induced by hCGRP-alpha in rat vas deferens.; format: functional
Method in brief: (§1)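 Atria were taken from male Hartley guinea pigs (350-400 g) and the prostatic vas deferens from male Sprague-Dawley rats (200-250 g). Tissues were mounted on platinum electrodes in oxygenated Krebs-Ringer at 37 °C and equilibrated 1 h at 0.5-1 g tension. Force-transducer responses were recorded to cumulative hCGRPα concentrations, with test peptide (1 µM) added 10 min before. Values are mean ± SE.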

[2] = organism: Cavia porcellus; assay: Dose inhibiting the ionotropic response induced by hCGRP-alpha in guinea pig right atrium.; format: functional; conditions: Cardiac atrium; method in brief: as §1
[3] = organism: Cavia porcellus; assay: Dose inhibiting the chronotropic response induced by hCGRP-alpha in guinea pig right atrium.; format: functional; conditions: Cardiac atrium; method in brief: as §1
[4] = target: Calcitonin gene-related peptide type 1 receptor (Rattus norvegicus, UniProt Q63118); assay: Binding affinity against [125I]-hCalcitonin gene-related peptide type alpha receptor binding sites in rat brain membrane; format: cell membranes
[5] = organism: Cavia porcellus; assay: Dose inhibiting the ionotropic response induced by hCGRP-alpha in guinea pig left atrium.; format: functional; conditions: Cardiac atrium; method in brief: as §1
[6] = organism: Cavia porcellus; assay: Dose inhibiting the chronotropic response induced by hCGRP-alpha in guinea pig right atrium relative to hCGRP(8-37).; format: functional, Cardiac atrium; design: unit not given here
[7] = organism: Cavia porcellus; assay: Dose inhibiting the ionotropic response induced by hCGRP-alpha in guinea pig left atrium relative to hCGRP(8-37).; format: functional, Cardiac atrium; design: unit not given here
[8] = organism: Cavia porcellus; assay: Dose inhibiting the ionotropic response induced by hCGRP-alpha in guinea pig right atrium relative to hCGRP(8-37).; format: functional, Cardiac atrium; design: unit not given here
[9] = organism: Rattus norvegicus; assay: Dose inhibiting the twitch response induced by hCGRP-alpha in rat vas deferens relative to hCGRP(8-37).; format: functional; design: unit not given here

Sequence of Calcitonin gene-related peptide type 1 receptor (Q63118 whole entry): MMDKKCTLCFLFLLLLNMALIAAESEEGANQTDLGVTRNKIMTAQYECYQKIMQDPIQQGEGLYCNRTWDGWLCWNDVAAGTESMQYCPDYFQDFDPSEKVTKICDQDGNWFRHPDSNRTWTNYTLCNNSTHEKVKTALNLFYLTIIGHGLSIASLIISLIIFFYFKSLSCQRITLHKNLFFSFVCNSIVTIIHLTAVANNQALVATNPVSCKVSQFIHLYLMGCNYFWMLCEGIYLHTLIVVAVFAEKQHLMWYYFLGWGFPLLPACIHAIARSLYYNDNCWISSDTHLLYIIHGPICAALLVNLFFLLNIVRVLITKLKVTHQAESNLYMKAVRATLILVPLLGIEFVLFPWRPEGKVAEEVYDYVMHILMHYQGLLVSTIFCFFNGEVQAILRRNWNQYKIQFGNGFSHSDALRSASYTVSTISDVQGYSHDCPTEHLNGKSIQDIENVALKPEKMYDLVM

EC50 [1] | EC50 [2] | EC50 [3] | IC50 [4] | EC50 [5] | Compound | Relative potency [6] | Relative potency [7] | Relative potency [8] | Relative potency [9]
3.2 nM | 114 nM | 77 nM | 10 nM | 65 nM | CC(C)C[C@H](NC(=O)CNC(=O)[C@H](C)NC(=O)[C@H](CC(C)C)NC(=O)[C@H](CCCN=C(N)N)NC(=O)[C@@H](N)Cc1c[nH]cn1)C(=O)N[C@@H](CC(C)C)C(=O)N[C@@H](CO)C(=O)N[C@@H](CCCN=C(N)N)C(=O)N[C@@H](CO)C(=O)NCC(=O)NCC(=O)N[C@H](C(=O)N[C@H](C(=O)N[C@@H](CCCCN)C(=O)N[C@@H](CC(N)=O)C(=O)N[C@@H](CC(N)=O)C(=O)N[C@@H](Cc1ccccc1)C(=O)N[C@H](C(=O)N1CCC[C@H]1C(=O)N[C@H](C(=O)N[C@@H](CC(N)=O)C(=O)N[C@H](C(=O)NCC(=O)N[C@@H](CO)C(=O)N[C@@H](CCCCN)C(=O)N[C@@H](C)C(=O)N[C@@H](Cc1ccccc1)C(N)=O)C(C)C)[C@@H](C)O)C(C)C)C(C)C)C(C)C | 27 | 34 | 43 | 48
1.4 nM | 7.9 nM | 19 nM |  | 8.7 nM | CC(C)C[C@H](NC(=O)CNC(=O)[C@H](C)NC(=O)[C@H](CC(C)C)NC(=O)[C@H](CCCN=C(N)N)NC(=O)[C@H](Cc1c[nH]cn1)NC(=O)[C@@H](NC(=O)[C@@H](NC(=O)[C@@H]1CSSC[C@H](NC(=O)[C@H](C)N)C(=O)N[C@@H](CC(=O)O)C(=O)N[C@@H]([C@@H](C)O)C(=O)N[C@@H](C)C(=O)N[C@@H]([C@@H](C)O)C(=O)N1)C(C)C)[C@@H](C)O)C(=O)N[C@@H](CC(C)C)C(=O)N[C@@H](CO)C(=O)N[C@@H](CCCN=C(N)N)C(=O)N[C@@H](CO)C(=O)NCC(=O)NCC(=O)N[C@H](C(=O)N[C@H](C(=O)N[C@@H](CCCCN)C(=O)N[C@@H](CC(N)=O)C(=O)N[C@@H](CC(N)=O)C(=O)N[C@@H](Cc1ccccc1)C(=O)N[C@H](C(=O)N1CCC[C@H]1C(=O)N[C@H](C(=O)N[C@@H](CC(N)=O)C(=O)N[C@H](C(=O)NCC(=O)N[C@@H](CO)C(=O)N[C@@H](CCCCN)C(=O)N[C@@H](C)C(=O)N[C@@H](Cc1ccccc1)C(N)=O)C(C)C)[C@@H](C)O)C(C)C)C(C)C)C(C)C |  |  |  | 
7.6 nM | 225 nM | 180 nM |  | 215 nM | CC(C)C[C@H](NC(=O)CNC(=O)[C@H](C)NC(=O)[C@H](CC(C)C)NC(=O)[C@H](CCCN=C(N)N)NC(=O)[C@H](Cc1c[nH]cn1)NC(=O)[C@@H](N)[C@@H](C)O)C(=O)N[C@@H](CC(C)C)C(=O)N[C@@H](CO)C(=O)N[C@@H](CCCN=C(N)N)C(=O)N[C@@H](CO)C(=O)NCC(=O)NCC(=O)N[C@H](C(=O)N[C@H](C(=O)N[C@@H](CCCCN)C(=O)N[C@@H](CC(N)=O)C(=O)N[C@@H](CC(N)=O)C(=O)N[C@@H](Cc1ccccc1)C(=O)N[C@H](C(=O)N1CCC[C@H]1C(=O)N[C@H](C(=O)N[C@@H](CC(N)=O)C(=O)N[C@H](C(=O)NCC(=O)N[C@@H](CO)C(=O)N[C@@H](CCCCN)C(=O)N[C@@H](C)C(=O)N[C@@H](Cc1ccccc1)C(N)=O)C(C)C)[C@@H](C)O)C(C)C)C(C)C)C(C)C |  |  |  | 
2.2 nM | 116 nM | 116 nM | 22 nM | 89 nM | H-VTHRAAGLLSRSGGVVKNNFVPTNVGSKAF-NH2 | 40 | 46 | 43 | 33

More lines, now with the values behind:

Compound | EC50 [1] | EC50 [2] | EC50 [3] | IC50 [4] | EC50 [5] | Relative potency [6] | Relative potency [7] | Relative potency [8] | Relative potency [9]
CC(C)C[C@H](NC(=O)CNC(=O)[C@H](C)NC(=O)[C@H](CC(C)C)NC(=O)[C@H](CCCN=C(N)N)NC(=O)[C@H](C)NC(=O)[C@@H](NC(=O)[C@@H](N)C(C)C)[C@@H](C)O)C(=O)N[C@@H](CC(C)C)C(=O)N[C@@H](CO)C(=O)N[C@@H](CCCN=C(N)N)C(=O)N[C@@H](CO)C(=O)NCC(=O)NCC(=O)N[C@H](C(=O)N[C@H](C(=O)N[C@@H](CCCCN)C(=O)N[C@@H](CC(N)=O)C(=O)N[C@@H](CC(N)=O)C(=O)N[C@@H](Cc1ccccc1)C(=O)N[C@H](C(=O)N1CCC[C@H]1C(=O)N[C@H](C(=O)N[C@@H](CC(N)=O)C(=O)N[C@H](C(=O)NCC(=O)N[C@@H](CO)C(=O)N[C@@H](CCCCN)C(=O)N[C@@H](C)C(=O)N[C@@H](Cc1ccccc1)C(N)=O)C(C)C)[C@@H](C)O)C(C)C)C(C)C)C(C)C | 3.2 nM | 179 nM | 129 nM |  | 95 nM |  |  |  | 
CC(C)C[C@H](NC(=O)CNC(=O)[C@H](C)NC(=O)[C@H](CC(C)C)NC(=O)[C@H](CCCN=C(N)N)NC(=O)[C@H](Cc1c[nH]cn1)NC(=O)[C@H](C)NC(=O)[C@@H](N)C(C)C)C(=O)N[C@@H](CC(C)C)C(=O)N[C@@H](CO)C(=O)N[C@@H](CCCN=C(N)N)C(=O)N[C@@H](CO)C(=O)NCC(=O)NCC(=O)N[C@H](C(=O)N[C@H](C(=O)N[C@@H](CCCCN)C(=O)N[C@@H](CC(N)=O)C(=O)N[C@@H](CC(N)=O)C(=O)N[C@@H](Cc1ccccc1)C(=O)N[C@H](C(=O)N1CCC[C@H]1C(=O)N[C@H](C(=O)N[C@@H](CC(N)=O)C(=O)N[C@H](C(=O)NCC(=O)N[C@@H](CO)C(=O)N[C@@H](CCCCN)C(=O)N[C@@H](C)C(=O)N[C@@H](Cc1ccccc1)C(N)=O)C(C)C)[C@@H](C)O)C(C)C)C(C)C)C(C)C | 2.4 nM | 193 nM | 238 nM | 6.8 nM | 117 nM | 82 | 60 | 72 | 36
CC(C)C[C@H](NC(=O)CNC(=O)[C@H](C)NC(=O)[C@H](CC(C)C)NC(=O)[C@@H](N)CCCN=C(N)N)C(=O)N[C@@H](CC(C)C)C(=O)N[C@@H](CO)C(=O)N[C@@H](CCCN=C(N)N)C(=O)N[C@@H](CO)C(=O)NCC(=O)NCC(=O)N[C@H](C(=O)N[C@H](C(=O)N[C@@H](CCCCN)C(=O)N[C@@H](CC(N)=O)C(=O)N[C@@H](CC(N)=O)C(=O)N[C@@H](Cc1ccccc1)C(=O)N[C@H](C(=O)N1CCC[C@H]1C(=O)N[C@H](C(=O)N[C@@H](CC(N)=O)C(=O)N[C@H](C(=O)NCC(=O)N[C@@H](CO)C(=O)N[C@@H](CCCCN)C(=O)N[C@@H](C)C(=O)N[C@@H](Cc1ccccc1)C(N)=O)C(C)C)[C@@H](C)O)C(C)C)C(C)C)C(C)C | 1.4 nM | 89 nM | 65 nM |  | 30 nM |  |  |  | 
CC(C)C[C@H](NC(=O)CNC(=O)[C@H](C)NC(=O)[C@H](CC(C)C)NC(=O)[C@H](CCCNC(=N)N)NC(=O)[C@H](Cc1cnc[nH]1)NC(=O)[C@@H](NC(=O)[C@@H](N)C(C)C)[C@@H](C)O)C(=O)N[C@@H](CC(C)C)C(=O)N[C@@H](CO)C(=O)N[C@@H](CCCNC(=N)N)C(=O)N[C@@H](CO)C(=O)NCC(=O)NCC(=O)N[C@H](C(=O)N[C@H](C(=O)N[C@@H](CCCCN)C(=O)N[C@@H](CC(N)=O)C(=O)N[C@@H](CC(N)=O)C(=O)N[C@@H](Cc1ccccc1)C(=O)N[C@H](C(=O)N1CCC[C@H]1C(=O)N[C@H](C(=O)N[C@@H](CC(N)=O)C(=O)N[C@H](C(=O)NCC(=O)N[C@@H](CO)C(=O)N[C@@H](CCCCN)C(=O)N[C@@H](C)C(=O)N[C@@H](Cc1ccccc1)C(N)=O)C(C)C)[C@@H](C)O)C(C)C)C(C)C)C(C)C | 6.7 nM | 267 nM | 290 nM |  | 194 nM |  |  |  | 
H-VTHALAGLLSRSGGVVKNNFVPTNVGSKAF-NH2 | 3.1 nM | 106 nM | 83 nM | 33 nM | 58 nM | 29 | 30 | 40 | 46
